Results taken from ChEMBL document CHEMBL4325889, “Natural products hybrids: 3,5,4'-Trimethoxystilbene-5,6,7-trimethoxyflavone chimeric analogs as potential cytotoxic agents against diverse human cancer cells” (Eur J Med Chem, 2019).

Tests used:
Format in all cases: functional
CCRF-CEM = test: Growth inhibition of human CCRF-CEM cells at 10 uM after 48 hrs by SRB assay relative to control; conditions: read-out: GI
How it was run: (§1)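 Screened at the National Cancer Institute by the standard NCI protocol using the sulforhodamine B assay, which measures cellular protein. Single dose of 10 µM. Result is percent growth inhibition; values above 100% mean cell number fell below the initial population. Values are the average of duplicates.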

HL-60(TB) = test: Growth inhibition of human HL-60(TB) cells at 10 uM after 48 hrs by SRB assay relative to control; conditions: HL-60, 48 h, read-out: GI
How it was run: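 Run at NCI under its standard single-dose protocol against a leukemia cell panel. Cells were exposed to 10 µM; growth was read by sulforhodamine B staining of cellular protein and expressed as % growth inhibition versus untreated control. Values above 100% mean the cell population fell below the starting count (cytocidal). Each value is the average of duplicates.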

K562 = test: Growth inhibition of human K562 cells at 10 uM after 48 hrs by SRB assay relative to control; conditions: K562, 48 h, read-out: GI; how it was run: as §1
MOLT-4 = test: Growth inhibition of human MOLT4 cells at 10 uM after 48 hrs by SRB assay relative to control; conditions: MOLT-4, 48 h, read-out: GI; how it was run: as §1
RPMI-8226 = test: Growth inhibition of human RPMI8226 cells at 10 uM after 48 hrs by SRB assay relative to control; conditions: RPMI-8226, 48 h, read-out: GI; how it was run: as §1
HOP-62 = test: Growth inhibition of human HOP62 cells at 10 uM after 48 hrs by SRB assay relative to control; conditions: HOP-62, 48 h, read-out: GI; how it was run: as §1
NCI-H226 = test: Growth inhibition of human NCI-H226 cells at 10 uM after 48 hrs by SRB assay relative to control; conditions: NCI-H226, 48 h, read-out: GI; how it was run: as §1
NCI-H23 = test: Growth inhibition of human NCI-H23 cells at 10 uM after 48 hrs by SRB assay relative to control; conditions: NCI-H23, 48 h, read-out: GI; how it was run: as §1
NCI-H460 = test: Growth inhibition of human NCI-H460 cells at 10 uM after 48 hrs by SRB assay relative to control; conditions: NCI-H460, 48 h, read-out: GI; how it was run: as §1
NCI-H522 = test: Growth inhibition of human NCI-H522 cells at 10 uM after 48 hrs by SRB assay relative to control; conditions: NCI-H522, 48 h, read-out: GI; how it was run: as §1
HCT-15 = test: Growth inhibition of human HCT15 cells at 10 uM after 48 hrs by SRB assay relative to control; conditions: HCT-15, 48 h, read-out: GI; how it was run: as §1
HT-29 = test: Growth inhibition of human HT-29 cells at 10 uM after 48 hrs by SRB assay relative to control; conditions: HT-29, 48 h, read-out: GI; how it was run: as §1
SW-620 = test: Growth inhibition of human SW620 cells at 10 uM after 48 hrs by SRB assay relative to control; conditions: SW-620, 48 h, read-out: GI
How it was run: (§2)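 NCI screen against its human cancer cell line panel by the standard NCI protocol, SRB protein stain. Single dose of 10 μM. Percent growth inhibition versus control; values above 100% mean the cell population fell below the starting number. Each value is the mean of duplicates.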

SF-295 = test: Growth inhibition of human SF295 cells at 10 uM after 48 hrs by SRB assay relative to control; conditions: SF-295, 48 h, read-out: GI; how it was run: as §1
SF-539 = test: Growth inhibition of human SF539 cells at 10 uM after 48 hrs by SRB assay relative to control; conditions: SF-539, 48 h, read-out: GI; how it was run: as §1
SNB-19 = test: Growth inhibition of human SNB19 cells at 10 uM after 48 hrs by SRB assay relative to control; conditions: SNB-19, 48 h, read-out: GI; how it was run: as §2
SNB-75 = test: Growth inhibition of human SNB75 cells at 10 uM after 48 hrs by SRB assay relative to control; conditions: SNB-75, 48 h, read-out: GI; how it was run: as §2
Malme-3M = test: Growth inhibition of human MALME-3M cells at 10 uM after 48 hrs by SRB assay relative to control; conditions: read-out: GI; how it was run: as §1
MDA-MB-435 = test: Growth inhibition of human MDA-MB-435 cells at 10 uM after 48 hrs by SRB assay relative to control; conditions: MDA-MB-435, 48 h, read-out: GI; how it was run: as §1
SK-MEL-28 = test: Growth inhibition of human SK-MEL-28 cells at 10 uM after 48 hrs by SRB assay relative to control; conditions: SK-MEL-28, 48 h, read-out: GI; how it was run: as §1
SK-MEL-5 = test: Growth inhibition of human SK-MEL-5 cells at 10 uM after 48 hrs by SRB assay relative to control; conditions: SK-MEL-5, 48 h, read-out: GI; how it was run: as §1
IGROV-1 = test: Growth inhibition of human IGROV1 cells at 10 uM after 48 hrs by SRB assay relative to control; conditions: IGROV-1, 48 h, read-out: GI; how it was run: as §1
OVCAR-5 = test: Growth inhibition of human OVCAR5 cells at 10 uM after 48 hrs by SRB assay relative to control; conditions: OVCAR-5, 48 h, read-out: GI; how it was run: as §1
OVCAR-8 = test: Growth inhibition of human OVCAR8 cells at 10 uM after 48 hrs by SRB assay relative to control; conditions: OVCAR-8, 48 h, read-out: GI; how it was run: as §1
786-0 = test: Growth inhibition of human 786-0 cells at 10 uM after 48 hrs by SRB assay relative to control; conditions: 786-0, 48 h, read-out: GI; how it was run: as §1
ACHN = test: Growth inhibition of human ACHN cells at 10 uM after 48 hrs by SRB assay relative to control; conditions: read-out: GI; how it was run: as §1
RXF 393 = test: Growth inhibition of human RXF393 cells at 10 uM after 48 hrs by SRB assay relative to control; conditions: RXF 393, 48 h, read-out: GI; how it was run: as §1
SN12C = test: Growth inhibition of human SN12C cells at 10 uM after 48 hrs by SRB assay relative to control; conditions: read-out: GI; how it was run: as §1
TK-10 = test: Growth inhibition of human TK10 cells at 10 uM after 48 hrs by SRB assay relative to control; conditions: TK-10, 48 h, read-out: GI; how it was run: as §2
PC-3 = test: Growth inhibition of human PC3 cells at 10 uM after 48 hrs by SRB assay relative to control; conditions: PC-3, 48 h, read-out: GI; how it was run: as §1
DU-145 = test: Growth inhibition of human DU145 cells at 10 uM after 48 hrs by SRB assay relative to control; conditions: DU-145, 48 h, read-out: GI; how it was run: as §1
BT-549 = test: Growth inhibition of human BT549 cells at 10 uM after 48 hrs by SRB assay relative to control; conditions: BT-549, 48 h, read-out: GI; how it was run: as §1
MDA-MB-468 = test: Growth inhibition of human MDA-MB-468 cells at 10 uM after 48 hrs by SRB assay relative to control; conditions: MDA-MB-468, 48 h, read-out: GI; how it was run: as §1

Compound	inhibition of growth at 10 µM (CCRF-CEM) [%]	inhibition of growth at 10 µM (HL-60(TB)) [%]	inhibition of growth at 10 µM (K562) [%]	inhibition of growth at 10 µM (MOLT-4) [%]	inhibition of growth at 10 µM (RPMI-8226) [%]	inhibition of growth at 10 µM (HOP-62) [%]	inhibition of growth at 10 µM (NCI-H226) [%]	inhibition of growth at 10 µM (NCI-H23) [%]	inhibition of growth at 10 µM (NCI-H460) [%]	inhibition of growth at 10 µM (NCI-H522) [%]	inhibition of growth at 10 µM (HCT-15) [%]	inhibition of growth at 10 µM (HT-29) [%]	inhibition of growth at 10 µM (SW-620) [%]	inhibition of growth at 10 µM (SF-295) [%]	inhibition of growth at 10 µM (SF-539) [%]	inhibition of growth at 10 µM (SNB-19) [%]	inhibition of growth at 10 µM (SNB-75) [%]	inhibition of growth at 10 µM (Malme-3M) [%]	inhibition of growth at 10 µM (MDA-MB-435) [%]	inhibition of growth at 10 µM (SK-MEL-28) [%]	also measured
COc1ccc(C(=O)Nc2cccc(-c3cc(=O)c4c(O)c(OC)c(OC)cc4o3)c2)cc1	11.9	15.4	11.9	19.1	25.2	30.2	41.4	15.7	17.4	34.4	7.47	1.12	9.52	20.6	15.3	34.1	32.5	0.28	5.59	9.4	inhibition of growth at 10 µM (SK-MEL-5): 16.2%; inhibition of growth at 10 µM (IGROV-1): 2.38%; inhibition of growth at 10 µM (OVCAR-5): 0.04%; inhibition of growth at 10 µM (OVCAR-8): 35.5%; inhibition of growth at 10 µM (786-0): 24.5%; inhibition of growth at 10 µM (ACHN): 23.7%; inhibition of growth at 10 µM (RXF 393): 4.27%; inhibition of growth at 10 µM (SN12C): 25.7%; inhibition of growth at 10 µM (TK-10): 18.4%; inhibition of growth at 10 µM (PC-3): 19.6%; inhibition of growth at 10 µM (DU-145): 5.4%; inhibition of growth at 10 µM (BT-549): 9.6%; inhibition of growth at 10 µM (MDA-MB-468): -6.18%
COc1cc2oc(-c3cccc(NC(=O)c4ccc5c(c4)OCO5)c3)cc(=O)c2c(O)c1OC	11.7	14	15	15.8	20.6	47.9	55.4	13.4	16.7	41.5	0.04	15.6	-1.42	19	77.4	33.8	47.6	7.67	5.39	15.2	inhibition of growth at 10 µM (SK-MEL-5): 25.9%; inhibition of growth at 10 µM (IGROV-1): 5.56%; inhibition of growth at 10 µM (OVCAR-5): 13.7%; inhibition of growth at 10 µM (OVCAR-8): 37.8%; inhibition of growth at 10 µM (786-0): 29.9%; inhibition of growth at 10 µM (ACHN): 30.5%; inhibition of growth at 10 µM (RXF 393): 32.6%; inhibition of growth at 10 µM (SN12C): 9.48%; inhibition of growth at 10 µM (TK-10): 15.3%; inhibition of growth at 10 µM (PC-3): 22.6%; inhibition of growth at 10 µM (DU-145): 2.12%; inhibition of growth at 10 µM (BT-549): 24.5%; inhibition of growth at 10 µM (MDA-MB-468): 17.6%
